Molecules are shown by their SMILES.

Consider five compounds from article PMC9049778 (RSC Advances, 2020).

The test system of experiment [1] is lung adenocarcinoma H1650. In words: MTT assay, H1650. In kind it is cell-based. The following applies: Homo sapiens, NCI-H1650, 24 h, read-out: IC50 ± S.D. H1650. An outline of the steps: (§1)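 Cell lines from ATCC were seeded at 10^4 cells per well in 100 μL medium. They were exposed to the test compound for 24 h at 37 °C under 5% CO2. Then 10 μL MTT (5.0 mg mL−1) was added for 4 h at 37 °C. Cells were lysed in isopropanol/conc. HCl/Triton X100 for 10 min at room temperature with shaking. Formazan was read at 570 nm, in triplicate.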
For orientation: Tetrazolium assays rely on reduction of a dye to a coloured formazan, in cell work by metabolically active cells.

Experiment [2] relates to human colon adenocarcinoma HT-29. Briefly: MTT assay, HT-29. It counts as cell-based. Conditions: read-out: IC50 ± S.D. HT-29, 24 h, mean of 3 independent experiments. An outline of the steps: as §1
The subject of experiment [3] is human promyelocytic leukemia HL-60. Briefly: MTT assay, HL-60. Conditions: read-out: IC50 ± S.D. HL-60, 24 h, mean of 3 independent experiments. It counts as cell-based. An outline of the steps: as §1
For a further experiment, the target named is PIM-3 (Homo sapiens, UniProt Q86V86). Briefly: PIM-3 kinase assay. It counts as biochemical. A digest of the protocol:
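Radiometric filter assay. Active PIM-3 was mixed with substrate (1 mg mL−1 stock) and started with [33P]-ATP cocktail (250 μM ATP stock), then held 15 min at 30 °C. Aliquots were spotted onto P81 phosphocellulose, washed three times for about 10 min each in 1% phosphoric acid, and scintillation-counted. A no-substrate blank was subtracted. Kinase specific activity came from corrected cpm, ATP specific activity, time and enzyme amount.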

The target in another experiment is PIM-1 (Homo sapiens, UniProt P11309). In words: PIM-1 kinase assay. It counts as biochemical.
PIM-1, sequence (P11309 whole entry): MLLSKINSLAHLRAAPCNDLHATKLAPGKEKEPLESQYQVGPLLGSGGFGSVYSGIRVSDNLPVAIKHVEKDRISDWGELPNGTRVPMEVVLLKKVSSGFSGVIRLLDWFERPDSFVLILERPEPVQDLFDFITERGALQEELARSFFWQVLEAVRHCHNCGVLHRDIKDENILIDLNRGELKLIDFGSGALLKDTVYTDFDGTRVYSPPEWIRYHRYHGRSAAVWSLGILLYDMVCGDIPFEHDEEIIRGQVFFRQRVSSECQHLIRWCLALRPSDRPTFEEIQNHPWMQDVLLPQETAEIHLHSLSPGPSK
In a further experiment the target is PIM-2 (Homo sapiens, UniProt Q9P1W9). In words: PIM-2 kinase assay. In kind it is biochemical. An outline of the steps: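 Luminescent ADP-Glo readout of ADP formed. Enzyme, substrate, ATP and inhibitor were diluted in kinase buffer, with 5% DMSO as vehicle. The kinase reaction ran 60 min at room temperature. ADP-Glo Reagent was then added for 40 min, followed by Kinase Detection Reagent for 30 min, both at room temperature, before luminescence was recorded.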
PIM-2, sequence (Q9P1W9 whole entry): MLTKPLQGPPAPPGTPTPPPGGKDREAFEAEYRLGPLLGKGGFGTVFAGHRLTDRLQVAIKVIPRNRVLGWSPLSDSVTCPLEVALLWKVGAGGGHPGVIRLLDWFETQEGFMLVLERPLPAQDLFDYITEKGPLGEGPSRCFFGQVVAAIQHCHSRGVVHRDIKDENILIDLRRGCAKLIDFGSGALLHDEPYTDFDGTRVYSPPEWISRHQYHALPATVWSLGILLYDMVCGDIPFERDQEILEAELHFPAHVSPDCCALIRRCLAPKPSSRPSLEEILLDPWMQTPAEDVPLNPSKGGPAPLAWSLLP

A further experiment addresses PIM-1 kinase. Conditions: read-out: IC50 against PIM-1 kinase enzyme; cited from earlier work.

For the compound `COc1ccc(/C=C/C(=O)CC2(O)C(=O)Nc3cc(Br)ccc32)cc1` (centres unmarked) [Compound 4, (E)-6-bromo-3-hydroxy-3-(4-(4-methoxyphenyl)-2-oxobut-3-enyl) indolin-2-one], in experiment [1], the IC50 is greater than 100000 nM.

`COc1ccc(/C=C/C(=O)/C=C2/C(=O)Nc3cc(Br)ccc32)cc1` [Compound 5, (E)-6-bromo-3-((E)-4-(4-methoxyphenyl)-2-oxobut-3-enylidene)indolin-2 one]: the IC50 was 1700 nM in experiment [2], 1400 nM in experiment [3] and greater than 100000 nM in experiment [1].

With `COc1ccc(/C=C/C(/C=C2/C(=O)Nc3cc(Br)ccc32)=N\O)cc1` [Compound 6, (E)-6-bromo-3-((2E,3E)-2-(hydroxyimino)-4-(4-methoxyphenyl)but-3-enylidene)indolin-2-one], the IC50 on PIM-3 was 360 ± 12 nM; on PIM-1, 470 ± 13 nM; at PIM-2, 220 ± 10 nM; in experiment [1], greater than 100000 nM.

With `Nc1nccc(-c2c[nH]c3ccc(Br)cc23)n1` [Meridianin C, 4-(5-bromo-1H-indol-3-yl)pyrimidin-2-amine], the IC50 on PIM-1 kinase is 1440 nM.

Take `O=c1c(O)c(-c2ccc(O)c(O)c2)oc2cc(O)cc(O)c12` [Querecitin, quercetin, reference compound]: the half-inhibitory concentration (IC50) against PIM-3 was 830 ± 13 nM; on PIM-2, 640 ± 10 nM.

In general, IC50 refers to the point on the concentration scale where inhibition reaches its midpoint.
